Measurements published in ChEMBL document CHEMBL4673255, “Acylated 1H-1,2,4-Triazol-5-amines Targeting Human Coagulation Factor XIIa and Thrombin: Conventional and Microscale Synthesis, Anticoagulant Properties, and Mechanism of Action” (J Med Chem, 2020).
pIC50: −log10 of the molar value.

Experiments:
[1] = molecular target: T1, Fatty-acid amide hydrolase 1 (Rattus norvegicus, UniProt P97612); test: Inhibition of FAAH in rat brain membrane using N-(2-hydroxyethyl)-4-pyren-1-ylbutanamide as substrate measured after 60 mins by reverse-phase HPLC-based fluorescence assay; type: cell membranes
T1 sequence (P97612 whole entry): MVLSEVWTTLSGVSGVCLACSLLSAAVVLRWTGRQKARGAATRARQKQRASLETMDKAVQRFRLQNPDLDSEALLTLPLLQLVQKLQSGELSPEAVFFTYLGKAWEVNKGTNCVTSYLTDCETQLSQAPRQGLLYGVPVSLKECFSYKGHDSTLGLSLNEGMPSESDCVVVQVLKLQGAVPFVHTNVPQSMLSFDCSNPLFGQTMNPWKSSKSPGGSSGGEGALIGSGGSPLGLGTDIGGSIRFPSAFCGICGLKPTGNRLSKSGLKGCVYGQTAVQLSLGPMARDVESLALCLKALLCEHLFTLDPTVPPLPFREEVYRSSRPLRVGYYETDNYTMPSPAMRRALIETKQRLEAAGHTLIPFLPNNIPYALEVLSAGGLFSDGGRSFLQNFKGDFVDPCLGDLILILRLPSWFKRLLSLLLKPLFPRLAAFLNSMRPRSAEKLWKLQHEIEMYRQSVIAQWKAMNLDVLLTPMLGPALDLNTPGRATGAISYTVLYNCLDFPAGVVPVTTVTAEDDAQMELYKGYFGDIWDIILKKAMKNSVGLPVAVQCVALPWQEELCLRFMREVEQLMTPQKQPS

Monoglyceride lipase = molecular target: T2, Monoglyceride lipase (Homo sapiens, UniProt Q99685); test: Inhibition of human recombinant MAGL using 1,3-dihydroxypropan-2-yl 4-pyren-1-ylbutanoate as substrate measured after 45 mins by reverse-phase HPLC-based fluorescence assay
T2 sequence (Q99685 whole entry): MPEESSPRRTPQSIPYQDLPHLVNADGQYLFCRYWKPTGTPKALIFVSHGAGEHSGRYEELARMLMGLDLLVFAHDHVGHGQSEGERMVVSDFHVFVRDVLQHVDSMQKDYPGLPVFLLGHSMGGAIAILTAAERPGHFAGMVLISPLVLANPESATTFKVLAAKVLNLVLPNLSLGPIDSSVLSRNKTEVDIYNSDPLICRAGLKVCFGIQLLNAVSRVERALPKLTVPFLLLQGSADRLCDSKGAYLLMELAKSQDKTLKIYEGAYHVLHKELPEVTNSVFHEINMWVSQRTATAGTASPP

Coagulation factor XI = Coagulation factor XI (Homo sapiens, UniProt P03951); test: Inhibition of human coagulation factor XIA using Mes-dArg-Pro-Arg-AMC as fluorogenic substrate measured at 1 min interval for 1 hr by fluorometric assay
Chain of Coagulation factor XI (P03951 19-387 limits assumed): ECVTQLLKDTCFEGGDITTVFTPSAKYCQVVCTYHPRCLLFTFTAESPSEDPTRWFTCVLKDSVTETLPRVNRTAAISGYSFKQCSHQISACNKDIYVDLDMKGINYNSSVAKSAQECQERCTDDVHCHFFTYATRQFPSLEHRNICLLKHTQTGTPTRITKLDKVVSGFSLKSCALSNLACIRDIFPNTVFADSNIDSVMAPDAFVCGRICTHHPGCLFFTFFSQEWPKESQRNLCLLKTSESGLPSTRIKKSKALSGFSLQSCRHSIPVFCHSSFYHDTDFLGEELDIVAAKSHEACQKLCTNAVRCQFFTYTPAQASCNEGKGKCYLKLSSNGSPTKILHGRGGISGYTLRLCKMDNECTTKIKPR
Chain of Coagulation factor XI (P03951 388-625 limits assumed): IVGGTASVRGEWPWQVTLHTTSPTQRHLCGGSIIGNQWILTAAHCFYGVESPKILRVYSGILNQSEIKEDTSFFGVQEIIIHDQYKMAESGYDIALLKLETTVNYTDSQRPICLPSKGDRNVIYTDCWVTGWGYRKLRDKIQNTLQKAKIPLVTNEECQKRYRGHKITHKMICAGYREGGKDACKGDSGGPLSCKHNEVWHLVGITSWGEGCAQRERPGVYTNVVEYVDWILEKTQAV

Blood [2] = test: Effect on blood coagulation in human blood assessed as increase in prothrombin time at 300 uM incubated for 3 mins followed by CaCl2 addition by PT reagent based assay relative to control; type: ADME, tissue-based; details: 0.05 h
Procedure, shortened: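 Clotting was started with PT reagent already containing CaCl2, prewarmed to 37 °C, and clotting time was recorded. Increase is given relative to DMSO; at least triplicate, mean ± SD.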

Plasma kallikrein = Plasma kallikrein (Homo sapiens, UniProt P03952); test: Inhibition of human kallikrein using Mes-dArg-Pro-Arg-AMC as fluorogenic substrate measured at 1 min interval for 1 hr by fluorometric assay
Chain of Plasma kallikrein (P03952 20-390 limits assumed): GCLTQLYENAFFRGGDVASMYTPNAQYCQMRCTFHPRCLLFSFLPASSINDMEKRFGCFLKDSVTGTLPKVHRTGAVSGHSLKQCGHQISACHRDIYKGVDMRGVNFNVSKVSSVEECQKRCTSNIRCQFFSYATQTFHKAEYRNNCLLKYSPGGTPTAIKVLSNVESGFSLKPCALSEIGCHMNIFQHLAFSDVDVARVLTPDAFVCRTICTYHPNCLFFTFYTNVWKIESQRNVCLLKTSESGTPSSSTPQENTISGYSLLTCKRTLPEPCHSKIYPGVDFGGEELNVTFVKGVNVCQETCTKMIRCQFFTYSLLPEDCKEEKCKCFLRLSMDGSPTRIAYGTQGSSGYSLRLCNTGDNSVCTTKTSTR
Chain of Plasma kallikrein (P03952 391-638 limits assumed): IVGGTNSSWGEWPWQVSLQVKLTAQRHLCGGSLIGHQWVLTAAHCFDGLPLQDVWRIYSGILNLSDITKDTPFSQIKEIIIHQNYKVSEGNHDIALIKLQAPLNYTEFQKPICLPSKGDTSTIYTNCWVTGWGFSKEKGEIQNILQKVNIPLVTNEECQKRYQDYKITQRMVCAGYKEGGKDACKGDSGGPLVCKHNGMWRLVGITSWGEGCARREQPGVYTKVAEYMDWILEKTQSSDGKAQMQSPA

[3] = molecular target: Urokinase-type plasminogen activator (Homo sapiens, UniProt P00749); test: Inhibition of human uPA using Tos-Gly-Pro-Arg-AMC as fluorogenic substrate measured at 1 min interval for 1 hr by fluorometric assay
[4] = molecular target: T3, Coagulation factor XII (Homo sapiens) (UniProt P00748); test: Inhibition of human coagulation factor XIIA in presence of Boc-Gln-Gly-Arg-AMC as fluorogenic substrate at 1 uM measured at 1 min interval for 1 hr by fluorometric assay relative to control
T3 sequence (whole entry): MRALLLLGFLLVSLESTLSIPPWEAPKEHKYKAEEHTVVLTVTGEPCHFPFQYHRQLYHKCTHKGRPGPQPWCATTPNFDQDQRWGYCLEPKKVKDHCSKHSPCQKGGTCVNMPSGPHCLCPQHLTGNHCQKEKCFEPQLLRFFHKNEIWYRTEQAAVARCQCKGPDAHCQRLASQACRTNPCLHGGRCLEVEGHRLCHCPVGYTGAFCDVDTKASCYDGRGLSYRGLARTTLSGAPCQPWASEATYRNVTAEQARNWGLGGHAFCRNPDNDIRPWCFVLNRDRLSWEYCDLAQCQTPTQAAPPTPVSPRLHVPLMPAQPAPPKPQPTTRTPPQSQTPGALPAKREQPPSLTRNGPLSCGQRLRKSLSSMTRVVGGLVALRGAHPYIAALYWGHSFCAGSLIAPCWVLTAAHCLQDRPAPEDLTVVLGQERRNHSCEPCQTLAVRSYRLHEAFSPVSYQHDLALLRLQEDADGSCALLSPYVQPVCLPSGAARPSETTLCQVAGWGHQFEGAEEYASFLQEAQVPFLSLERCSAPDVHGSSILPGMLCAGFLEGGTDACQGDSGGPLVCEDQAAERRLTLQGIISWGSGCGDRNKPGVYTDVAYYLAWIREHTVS
Procedure, shortened: (§1)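 Screening of crude microscale amide-coupling products. Conversion was measured by 1H NMR and product content normalised to 76 µmol/L in DMSO, then tested at 1 µM and 100 nM in the fluorogenic FXIIa or thrombin assay. A 0-conversion reaction served as blank. Percent inhibition is from triplicates.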

Plasma [5] = test: Anticoagulant activity in human platelet-rich plasma assessed as reduction in TF-induced thrombin generation by measuring endogenous thrombin potential at 100 uM preincubated for 15 mins followed by TF addition by Z-Gly-Gly-Arg-AMC substrate based calibrated automated thrombography (reference value: 1203 +/- 44 AU.min/L); type: functional; details: 0.25 h
Procedure, shortened: (§2)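 Tissue-factor-triggered homogeneous thrombin generation followed by fluorogenic substrate cleavage. Read-outs: clotting time (T1/2), peak amplitude (Amax, AU/L), time to peak (Tmax) and ETP (AU·min/L). DMSO and buffer served as controls. n = 3, mean ± SD.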

Prothrombin = Prothrombin (Homo sapiens, UniProt P00734); test: Inhibition of human coagulation factor thrombin using Boc-Val-Pro-Arg-AMC as fluorogenic substrate at 100 nM measured at 1 min interval for 1 hr by fluorometric assay relative to control; procedure, shortened: as §1
Blood [6] = test: Anticoagulant activity in human blood assessed as increase in activated partial thromboplastin time at 300 uM incubated for 1 min by aPTT reagent based assay relative to control; type: functional
Procedure, shortened: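 Compounds were tested at 300 µM, and the increase was expressed relative to DMSO. The doubling concentration (EC2×) is the concentration prolonging aPTT twofold. At least triplicate, mean ± SD.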

[7] = molecular target: T3, Coagulation factor XII (Homo sapiens); test: Inhibition of human coagulation factor XIIA using Boc-Gln-Gly-Arg-AMC as fluorogenic substrate at 100 nM measured at 1 min interval for 1 hr by fluorometric assay relative to control; procedure, shortened: as §1
Plasma [8] = test: Anticoagulant activity in human platelet-rich plasma assessed as reduction in TF-induced thrombin generation by measuring half life of clotting time at 100 uM preincubated for 15 mins followed by TF addition by Z-Gly-Gly-Arg-AMC substrate based calibrated automated thrombography (Rvb= 3 +/- 0.5 min); type: functional, cell-free; procedure, shortened: as §2

pIC50 [1] | pIC50 (Monoglyceride lipase) | pIC50 (Coagulation factor XI) | Activity (Blood [2]) | pIC50 (Plasma kallikrein) | pIC50 [3] | inhibition [4] | inhibition (Prothrombin) | inhibition [7] | Compound | Activity (Plasma [5]) | Activity (Blood [6]) | T1/2 (Plasma [8])
< 5.30 | < 5.30 | < 5.30 | 14% | < 5.30 | < 5.30 | 98% | 13% | 77% | Nc1nc(-c2ccccn2)nn1C(=O)c1cccc2ccccc12 | 738 AU.min/L | 176% | 2.7 min
< 5.30 | < 5.30 | < 5.30 | 575% | < 5.30 | 5.17 | 77% | 55% | 19% | Nc1nc(-c2ccccn2)nn1C(=O)c1ccc2ccccc2c1 | 2160 AU.min/L | 212% | 2.3 min
